Source: the RNAGym collection of RNA variant scans (doi:10.1126/science.aae0568)
This sample holds only a part of the variants without activity.

B1: tRNA (parent)
chain: GUUCCGUUGGCGUAAUGGUAACGCGUCUCCCUCCUAAGGAGAAGACUGCGGGUUCGAGUCCCGUACGGAACG

Variants of: B1
Assay: yeast fitness relative to wild type (ratio to wild type); higher = fitter; tRNA-Arg(CCU), competitive growth, 37 C, YPD
Method in brief: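 Genotype frequency changes were the basis for Darwinian fitness relative to wild type. The frequencies came from 100-nucleotide paired-end sequencing of gene amplicons from the start population and each end population of pooled yeast strains with tRNA-Arg(CCU) gene variants at the native locus. Competition ran in YPD at 37°C for 24 hours in six replicates, genotypes needed ≥ 100 starting reads, and estimates < 0.5 were set to 0.5.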

Variant	yeast fitness
GUUCCGUUGGCGUAAUCGUACCGCGACUCCCUCCUAAGGAGAAGACUGCGGGUUCGAGUCCCGUACGGAACG [G17C A21C U26A]	≤ 0.5
GUUCCGUUGGCGUAAUCGUAUCGCGUCUCCCUGCUAAAGAGAAGACUGCGGAUUCGAGUCCCGUACGGAACG [G17C A21U C33G G38A G52A]	≤ 0.5
GUUCCGUUGGCGUAAUCGUAACGGGUCUCCCUCCUAAGGAGAAGAGUGCGGGUUCGAGUCCCGUAUGGAACG [G17C C24G C46G C66U]	≤ 0.5
GUUCCGUUGGCGUAAUCGUAAUGCGUCUGCCUCCUAAGGAGAAGACUGCGCGUUCGAGUCCCGUACGGAACG [G17C C22U C29G G51C]	≤ 0.5
GUUCCGUUGGCGUAAUCGUAGCGCGUUUCCCUGCUAAGGAGUAGACUACGGGUUCGGGUCCCGUACGGAACG [G17C A21G C27U C33G A42U G48A A57G]	≤ 0.5
GUUCCGUUGGCGUAAUCGUAACGCGUCUCCCUCCUAAGGGGUAGACUGCGGGUUCGAGUCCUGUACGGAACG [G17C A40G A42U C62U]	≤ 0.5
GUUCCGUUGGCGUAAUCGUAACGCGUCUCCCUCCUAAGGUGAAGACUGCGGGUUCGAGUCCCGUAGGGAACG [G17C A40U C66G]	≤ 0.5
GUUCCGUUGGCGUAAUCGUAACGGGUCUCCCUCUUAAGGAGAAGACUGCGGGUUCGAGUCCCGUAUGGAACG [G17C C24G C34U C66U]	0.548
GUUCCGUUGGCGUAAUCGUAACGCGUUUCCCUCCUGAGGAGAAGACUGCGGGUUCGAGUCCCGUACGGAACG [G17C C27U A36G]	0.714
GUUCCGUUGGCGUAAUCGUAACGCGUCUCCCUCCUAAGGAGUAGACUGCGGGUUCGAGUCCCGUACGGAACG [G17C A42U]	0.703
GUUCCGUUGGCGUAAUCGUAACGCGUCUCCCUCCUAAGGAGGAGACUGCGGGUUCGAGUCCCGUACGGAACG [G17C A42G]	0.528
GUUCCGUUGGCGUAAUCGUAAGGAGUCUCCCUCCUAAGGAGAAGACUGCGGGUUCGAGUCCCGUACGGAACG [G17C C22G C24A]	≤ 0.5
GUUCCGUUGGCGUAAUCGUUACGCGUCUCCCUCCUAAGGAGUAGACUGCGGGUUCGAGUCCCGUACGGAACG [G17C A20U A42U]	0.604
GUUCCGUUGGCGUAAUCGUAACGCGUCUCCCUCCUAAGGAGAUGACUGCGGGUUCGAGUCCUGUACGGAACG [G17C A43U C62U]	0.632
GUUCCGUUGGCGUAAUCGUAACGAGUCUCCCUCCUAAGGAGAAGACUGCGGGUUCGAGUCCCGUACGGCACG [G17C C24A A69C]	0.553
GUUCCGUUGGCGUAAUCGUGACGCGUCUCCCUCCUAAGGAGAAGACUGCGGGUUCGAGUCCCGUACGGAACG [G17C A20G]	0.553
GUUCCGUUGGCGUAAUCGUAAGGCGUCUCUCUCCUAAGGACAAGAUUGCGGGUUCGAGUCCCGUUCGGAACG [G17C C22G C30U G41C C46U A65U]	≤ 0.5
GUUCCGUUGGCGUAAUCGUAACGCGUAUCCCUCCUAAGGAGAAGACUGCGGGUUCGAGUCGCGUACGGAACG [G17C C27A C61G]	≤ 0.5
GUUCCGUUGGCGUAAUCGUAACGCGUCUCCCUCCUAAGGAGCAGACUGCGGGUUCGAGUACCGUACGGAACG [G17C A42C C60A]	≤ 0.5

Variant	yeast fitness
GUUCCGUUGGCGUAAUCGUAACGCGUCUCCCUCCUAAGGAGUAGACUGCGGGUUCGAGUCCCGUACGGAGCG [G17C A42U A70G]	0.653
GUUCCGUUGGCGUAAUCGUAGCGCGUCUCCCUACUAAGGAGAAGACUGUGGGUUCGAGUCCCGUACGGAACG [G17C A21G C33A C49U]	≤ 0.5
GUUCCGUUGGCGUAAUCGUAAGGCGCCUCCCUCCUAAGGAGAAGACAGCGGGUUCGAGUCCCGUAUGGAACG [G17C C22G U26C U47A C66U]	≤ 0.5
GUUCCGUUGGCGUAAUCGUAAGGCGUCUACCUCCUAAGGAGAAGAUUGCGGGUUCGAGUCCCGUCCGGAACG [G17C C22G C29A C46U A65C]	≤ 0.5
GUUCCGUUGGCGUAAUCGUAACGCGUGUCCCUCCUAAGGAGAAGACUGCGGGUUCGAGUCCCGUACGGAACG [G17C C27G]	0.558
GUUCCGUUGGCGUAAUCGUAACGCGUAUCCCUCCUAAGGAGAAGACUGCGGGUUCGAGUCCCGUACGGAACG [G17C C27A]	0.674
GUUCCGUUGGCGUAAUCGUAACGCGUUUCCCUCCUAAGGAGAAGACUGCGGGUUCGAGUCCCGUACGGAACG [G17C C27U]	0.617
GUUCCGUUGGCGUAAUCGUAUCGCGUCUCCCUCCUAAGGAGAAGACUGCGGGUUCGUGUCCCGUACGGAACG [G17C A21U A57U]	0.564
GUUCCGUUGGCGUAAUCGUGACGCGUCUCCCUCCUAAGGAGAAGACUGCGAGUUCGAGUCCCGUACGGAACG [G17C A20G G51A]	≤ 0.5
GUUCCGUUGGCGUAAUCGUAUCGCGUCUCCCUGCUAAGGAGAAGACUGCGGGUUCGAGUCCCGUACGGAACG [G17C A21U C33G]	≤ 0.5
GUUCCGUUGGCGUAAUCGUGACGCGUCUCGCUCCUAAGGAGAAGACUGCGGGUUCGAGUCCCGUUCGGAACG [G17C A20G C30G A65U]	≤ 0.5
GUUCCGUUGGCGUAAUCGUAACGCGUCUCCCUCCUUAGGAGAAGACUCCGGGUCCGAGUACCGGACGGAACG [G17C A36U G48C U54C C60A U64G]	≤ 0.5
GUUCCGUUGGCGUAAUCGUCACGCGUCUCCCUCCUAAGAAGAAGACUGCGGGUUCGAGUCCCGUACGGAACG [G17C A20C G39A]	0.528
GUUCCGUUGGCGUAAUCGUAACGGGUCUCCCUCCUAAGGAGAAGACUCCGGGUUCGAGUCCCGUACGGAACG [G17C C24G G48C]	≤ 0.5
GUUCCGUUGGCGUAAUCGUAACGCGUCUCCCUCCUACGGAGAAGUCUGCGGGUUCGAGUCCCGUACGGAACG [G17C A37C A45U]	0.659
GUUCCGUUGGCGUAAUCGUAACGGGUCUCUCUCCUAAGGAGAAGACUGCCGGUUCGAGUCCCGUACGGAACG [G17C C24G C30U G50C]	≤ 0.5
GUUCCGUUGGCGUAAUCGUAACGGGUCACUCUCCUAAGGAGAAGACUGCGGAUUCGAGUCCCGUACGGAACG [G17C C24G U28A C30U G52A]	≤ 0.5
GUUCCGUUGGCGUAAUCGUAACGGGUCACUCUCCUAAUGAGAAGACUGCGGGUUCGAGUCCCGUUCGGCACG [G17C C24G U28A C30U G38U A65U A69C]	≤ 0.5
